By IC50 is commonly meant the midpoint of a concentration-inhibition curve. Low values mean higher potency, high ones lower potency.

Experiment [1] relates to Human immunodeficiency virus 1. The experiment is described as follows: In vitro inhibitory concentration against HIV-1 Y181C mutant strain. Type of experiment: functional, organism-based. In outline:
(§1)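 MT4 human T-lymphoblastoid cells, grown in RPMI 1640 with 10% fetal calf serum and antibiotics at 37 °C under 5% CO2. Mutant HIV-1 strains were added at 200 CCID50/well with 30 000 cells/well across a compound concentration range. After 5 days at 37 °C, viability was read by MTT colorimetry. EC50 is the concentration giving 50% infection relative to the drug-free control.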

The subject of experiment [2] is Human immunodeficiency virus 1. Briefly: In vitro inhibitory concentration against HIV K103N mutant strain. Format: functional, organism-based. In outline: as §1
In experiment [3] the test system is Human immunodeficiency virus 1. The experiment is described as follows: Selective index value (ratio of CC50 to IC50 value)against HIV LAI cell line. Type of experiment: functional. In outline: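 Ratio of CC50 to IC50 against LAI. CC50 came from mock-infected MT4 cultures (30 000 cells/well) given the same compound concentration range, run in parallel with LAI-infected cultures (200 CCID50/well). Incubation was 5 days at 37 °C in 5% CO2, with MTT viability read-out.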

Experiment [4] concerns Human immunodeficiency virus 1. The experiment is described as follows: In vitro inhibitory concentration against HIV LAI cell line. Type of experiment: functional, organism-based. As to conditions: Human immunodeficiency virus 1, LAI. In outline:
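HIV-1 LAI was added at 200 CCID50/well to MT4 human T-lymphoblastoid cells (30 000 cells/well) across a concentration range of compound. Cells were grown in RPMI 1640 with 10% fetal calf serum and antibiotics. After 5 days at 37 °C in 5% CO2, cell viability was read by MTT colorimetry. EC50 was the concentration giving 50% infection versus the drug-free control.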

Experiment [5] concerns Human immunodeficiency virus 1. Briefly: In vitro inhibitory concentration against HIV Y188L mutant strain. Type of experiment: functional, organism-based. In outline: as §1

With `CCC(=O)Nc1c(Cc2cc(C)cc(C)c2)c(CC)c(C)[nH]c1=O`, the IC50 in experiment [1] amounted to 100 µM; in experiment [2] it was 100 µM; in experiment [4], 3.98 µM. For the same molecule, the SI in experiment [3] amounted to 25.
In the case of `CCc1c(C)[nH]c(=O)c(NC(C)=O)c1Cc1cc(C)cc(C)c1`, the IC50 was 25.1 µM in experiment [1], 19.9 µM in experiment [2], 100 µM in experiment [5] and 0.398 µM in experiment [4]. In experiment [3], the SI worked out at 251.
`CCNc1c(Cc2cc(C)cc(C)c2)c(CC)c(C)[nH]c1=O`: the IC50 in experiment [1] was determined as 100 µM; in experiment [2] it was 0.316 µM; in experiment [5], 100 µM; in experiment [4], 0.016 µM. Also, the SI in experiment [3] amounted to 126.
Consider `CCCN(C)c1c(Cc2cc(C)cc(C)c2)c(CC)c(C)[nH]c1=O`, for which the figures for the IC50 in experiment [1], in experiment [2] and in experiment [4] were 0.398 µM, 0.1 µM and 0.016 µM, respectively. Further, in experiment [3], the SI stood at 6310.
As for `CCOCCN(C)c1c(Cc2cccc(C)c2)c(CC)c(C)[nH]c1=O`, the SI in experiment [3] is 7940. Moreover, in experiment [4], the IC50 was found to be 0.013 µM.
Turning to `CCCc1c(C)[nH]c(=O)c(N(C)C)c1Cc1cc(C)cc(C)c1`, the IC50 in experiment [1] came out at 0.316 µM; in experiment [2], 0.079 µM; in experiment [5], 0.631 µM; in experiment [4], 0.05 µM. Further, in experiment [3], the SI is 2000.
With `CCc1c(C)nc(O)c(N(C)C)c1C(=O)c1cccc(C)c1`, the IC50 in experiment [5] was 2 µM; in experiment [4], 0.0025 µM. Also, in experiment [3], the SI is 39800.
For `CCc1c(C)[nH]c(=O)c(N2CCCCC2)c1Cc1cc(C)cc(C)c1`, the results for the IC50 in experiment [1], in experiment [2] and in experiment [4] were 39.8 µM, 63.1 µM and 0.631 µM, respectively. The SI in experiment [3] is 158.
Turning to `CCc1c(C)[nH]c(=O)c(N(C)CCCO)c1Cc1cccc(C)c1`, the IC50 stood at 1.58 µM in experiment [1], 0.316 µM in experiment [2], 5.01 µM in experiment [5] and 0.003 µM in experiment [4]. Moreover, in experiment [3], the SI amounted to 31600.
On to `CCc1[nH]c(=O)c(N(C)C)c(Cc2cc(C)cc(C)c2)c1C`, for which the IC50 in experiment [1] worked out at 0.251 µM; in experiment [2] it was 0.1 µM; in experiment [5], 5.01 µM; in experiment [4], 0.01 µM. Moreover, in experiment [3], the SI was found to be 10000.
Turning to `CCc1c(C)[nH]c(=O)c(N(C)CCO)c1Cc1cccc(C)c1`, the IC50 worked out at 1.26 µM in experiment [1], 0.794 µM in experiment [2], 12.6 µM in experiment [5] and 0.005 µM in experiment [4]. Moreover, in experiment [3], the SI is 7940.
For the molecule `CCCCNc1c(Cc2cc(C)cc(C)c2)c(CC)c(C)[nH]c1=O`, the figures for the IC50 in experiment [1], in experiment [2] and in experiment [4] were 5.01 µM, 2 µM and 0.126 µM, respectively. For the same molecule, the SI in experiment [3] came to 398.
Consider `CCc1c(C)[nH]c(=O)c(N(C)CCCCCO)c1Cc1cc(C)cc(C)c1`, for which the IC50 came out at 0.126 µM in experiment [1], 0.1 µM in experiment [2], 2.51 µM in experiment [5] and 0.004 µM in experiment [4]. Also, the SI in experiment [3] was 12600.
Take `Cc1cccc(C(=O)c2c(C)c(C)nc(O)c2N(C)C)c1`: the IC50 in experiment [1] was found to be 2 µM; in experiment [2], 0.398 µM; in experiment [5] it was 50.1 µM; in experiment [4], 0.016 µM. The SI in experiment [3] was 6310.
As for `CCc1c(C)[nH]c(=O)c(NC(=S)Nc2ccccc2)c1Cc1cccc(C)c1`, in experiment [3], the SI turned out to be 25. This molecule also returned an IC50 in experiment [4] of 3.16 µM.
For `CCc1c(C)[nH]c(=O)c(NCc2ccccc2)c1Cc1cc(C)cc(C)c1`, the figures for the IC50 in experiment [1], in experiment [2] and in experiment [4] were 10 µM, 3.16 µM and 0.251 µM, respectively. For the same molecule, the SI in experiment [3] came to 251.
For `Cc1cc(C)cc(Cc2cc(C)[nH]c(=O)c2N(C)C)c1`, the 50% inhibitory concentration (IC50) worked out at 79.4 µM in experiment [1], 31.6 µM in experiment [2], 100 µM in experiment [5] and 0.398 µM in experiment [4]. Besides, the SI in experiment [3] was 251.
The matching figures for `Cc1cc(C)cc(Cc2c(CC(C)C)c(C)[nH]c(=O)c2N(C)C)c1`: 0.158 µM, 0.063 µM, 0.398 µM, 0.05 µM and 2000.
With `CCNC(=S)Nc1c(Cc2cccc(C)c2)c(CC)c(C)[nH]c1=O`, the SI in experiment [3] was determined as 4. This molecule also returned an IC50 in experiment [4] of 25.1 µM.
As for `CCc1c(C)[nH]c(=O)c(N2CCOCC2)c1Cc1cc(C)cc(C)c1`, the values for the IC50 in experiment [1], in experiment [2] and in experiment [4] were 10 µM, 100 µM and 0.158 µM, respectively. Further, the SI in experiment [3] worked out at 251.
For `CCc1c(C)[nH]c(=O)c(N(C)CCCSC)c1Cc1cc(C)cc(C)c1`, the IC50 in experiment [1] came to 0.501 µM; in experiment [2] it was 1 µM; in experiment [4], 0.025 µM. In addition, the SI in experiment [3] was 398.
Taken in the same sequence, the figures for `CCCCN(CCCC)c1c(Cc2cc(C)cc(C)c2)c(CC)c(C)[nH]c1=O` were 100 µM, 100 µM, 50.1 µM and 2.
`CCc1c(C)[nH]c(=O)c(NC=O)c1Cc1cc(C)cc(C)c1`: the IC50 in experiment [1] worked out at 7.94 µM; in experiment [2], 0.794 µM; in experiment [5] it was 0.316 µM; in experiment [4], 0.079 µM. For the same molecule, the SI in experiment [3] worked out at 1260.
Turning to `CCc1c(C)[nH]c(=O)c(NC)c1Cc1cc(C)cc(C)c1`, the half-maximal inhibitory concentration (IC50) in experiment [1] is 1 µM; in experiment [2], 0.079 µM; in experiment [5], 2 µM; in experiment [4] it was 0.01 µM. Also, the SI in experiment [3] is 5010.
As for `CCc1nc(O)c(N(C)C)c(C(=O)c2cccc(C)c2)c1C`, the SI in experiment [3] was 1000. This molecule displayed an IC50 in experiment [4] of 0.1 µM.
Turning to `CCc1c(C)[nH]c(=O)c(N(Cc2ccccc2)Cc2ccccc2)c1Cc1cc(C)cc(C)c1`, the IC50 in experiment [1] worked out at 79.4 µM; in experiment [2], 50.1 µM; in experiment [4], 100 µM. In addition, the SI in experiment [3] was 1.
Take `Cc1cc(C)cc(Cc2c(C)c(C)[nH]c(=O)c2N(C)C)c1`: the IC50 in experiment [1] was found to be 0.398 µM; in experiment [2] it was 0.398 µM; in experiment [5] it was 3.16 µM; in experiment [4], 0.005 µM. For the same molecule, in experiment [3], the SI was found to be 2000.
For `Cc1cc(C)cc(Cc2c(C)c(C(C)C)[nH]c(=O)c2N(C)C)c1`, the SI in experiment [3] came to 126. The midpoint of inhibition in experiment [4], the IC50, lay at 0.794 µM.
For the molecule `COCCc1c(C)nc(O)c(N(C)C)c1C(=O)c1cccc(C)c1`, the IC50 in experiment [1] is 1.26 µM; in experiment [2] it was 0.158 µM; in experiment [5], 10 µM; in experiment [4], 0.004 µM. The SI in experiment [3] was 7940.
Consider `CCc1c(C)[nH]c(=O)c(NC(N)=S)c1Cc1cccc(C)c1`, for which the SI in experiment [3] was 316. Also, in experiment [4], the IC50 was 0.316 µM.
Turning to `Cc1cc(C)cc(Cc2cc[nH]c(=O)c2N(C)C)c1`, the IC50 in experiment [1] was found to be 100 µM; in experiment [2], 39.8 µM; in experiment [4], 7.94 µM. The SI in experiment [3] is 10.
Turning to `CCc1c(C)[nH]c(=O)c(N(C)CCC#N)c1Cc1cccc(C)c1`, in experiment [3], the SI was 6310. Also, the midpoint of inhibition in experiment [4], the IC50, lay at 0.016 µM.
On to `CCCNc1c(Cc2cc(C)cc(C)c2)c(CC)c(C)[nH]c1=O`, for which the IC50 in experiment [1] is 15.8 µM; in experiment [2], 1.58 µM; in experiment [5], 100 µM; in experiment [4], 0.02 µM. In addition, the SI in experiment [3] came to 398.
As to `CCCC(=O)Nc1c(Cc2cc(C)cc(C)c2)c(CC)c(C)[nH]c1=O`, the IC50 in experiment [1], in experiment [2] and in experiment [4] was 100 µM each time. In addition, in experiment [3], the SI is 1.

The values above are taken from ChEMBL document CHEMBL1145200, “4-Benzyl and 4-benzoyl-3-dimethylaminopyridin-2(1H)-ones: in vitro evaluation of new C-3-amino-substituted and C-5,6-alkyl-substituted analogues against clinically important HIV mutant strains” (J Med Chem, 2005).
